Measured values taken from ChEMBL document CHEMBL4257576, “4-Iminooxazolidin-2-one as a Bioisostere of the Cyanohydrin Moiety: Inhibitors of Enterovirus 71 3C Protease” (J Med Chem, 2018).
Active and inactive are the calls of the source. The rule behind the calls is not given here.

Experiments:
Genome polyprotein = Genome polyprotein (Enterovirus A71, UniProt A0A1D8D5K2); experiment: Inhibition of EV71 3C protease expressed in Escherichia coli BL21(DE3) using NMA-IEALFQGPPK(DNP)FR as substrate preincubated for 0.5 hrs followed by substrate addition by fluorescence assay
Sequence of Genome polyprotein (A0A1D8D5K2 whole entry): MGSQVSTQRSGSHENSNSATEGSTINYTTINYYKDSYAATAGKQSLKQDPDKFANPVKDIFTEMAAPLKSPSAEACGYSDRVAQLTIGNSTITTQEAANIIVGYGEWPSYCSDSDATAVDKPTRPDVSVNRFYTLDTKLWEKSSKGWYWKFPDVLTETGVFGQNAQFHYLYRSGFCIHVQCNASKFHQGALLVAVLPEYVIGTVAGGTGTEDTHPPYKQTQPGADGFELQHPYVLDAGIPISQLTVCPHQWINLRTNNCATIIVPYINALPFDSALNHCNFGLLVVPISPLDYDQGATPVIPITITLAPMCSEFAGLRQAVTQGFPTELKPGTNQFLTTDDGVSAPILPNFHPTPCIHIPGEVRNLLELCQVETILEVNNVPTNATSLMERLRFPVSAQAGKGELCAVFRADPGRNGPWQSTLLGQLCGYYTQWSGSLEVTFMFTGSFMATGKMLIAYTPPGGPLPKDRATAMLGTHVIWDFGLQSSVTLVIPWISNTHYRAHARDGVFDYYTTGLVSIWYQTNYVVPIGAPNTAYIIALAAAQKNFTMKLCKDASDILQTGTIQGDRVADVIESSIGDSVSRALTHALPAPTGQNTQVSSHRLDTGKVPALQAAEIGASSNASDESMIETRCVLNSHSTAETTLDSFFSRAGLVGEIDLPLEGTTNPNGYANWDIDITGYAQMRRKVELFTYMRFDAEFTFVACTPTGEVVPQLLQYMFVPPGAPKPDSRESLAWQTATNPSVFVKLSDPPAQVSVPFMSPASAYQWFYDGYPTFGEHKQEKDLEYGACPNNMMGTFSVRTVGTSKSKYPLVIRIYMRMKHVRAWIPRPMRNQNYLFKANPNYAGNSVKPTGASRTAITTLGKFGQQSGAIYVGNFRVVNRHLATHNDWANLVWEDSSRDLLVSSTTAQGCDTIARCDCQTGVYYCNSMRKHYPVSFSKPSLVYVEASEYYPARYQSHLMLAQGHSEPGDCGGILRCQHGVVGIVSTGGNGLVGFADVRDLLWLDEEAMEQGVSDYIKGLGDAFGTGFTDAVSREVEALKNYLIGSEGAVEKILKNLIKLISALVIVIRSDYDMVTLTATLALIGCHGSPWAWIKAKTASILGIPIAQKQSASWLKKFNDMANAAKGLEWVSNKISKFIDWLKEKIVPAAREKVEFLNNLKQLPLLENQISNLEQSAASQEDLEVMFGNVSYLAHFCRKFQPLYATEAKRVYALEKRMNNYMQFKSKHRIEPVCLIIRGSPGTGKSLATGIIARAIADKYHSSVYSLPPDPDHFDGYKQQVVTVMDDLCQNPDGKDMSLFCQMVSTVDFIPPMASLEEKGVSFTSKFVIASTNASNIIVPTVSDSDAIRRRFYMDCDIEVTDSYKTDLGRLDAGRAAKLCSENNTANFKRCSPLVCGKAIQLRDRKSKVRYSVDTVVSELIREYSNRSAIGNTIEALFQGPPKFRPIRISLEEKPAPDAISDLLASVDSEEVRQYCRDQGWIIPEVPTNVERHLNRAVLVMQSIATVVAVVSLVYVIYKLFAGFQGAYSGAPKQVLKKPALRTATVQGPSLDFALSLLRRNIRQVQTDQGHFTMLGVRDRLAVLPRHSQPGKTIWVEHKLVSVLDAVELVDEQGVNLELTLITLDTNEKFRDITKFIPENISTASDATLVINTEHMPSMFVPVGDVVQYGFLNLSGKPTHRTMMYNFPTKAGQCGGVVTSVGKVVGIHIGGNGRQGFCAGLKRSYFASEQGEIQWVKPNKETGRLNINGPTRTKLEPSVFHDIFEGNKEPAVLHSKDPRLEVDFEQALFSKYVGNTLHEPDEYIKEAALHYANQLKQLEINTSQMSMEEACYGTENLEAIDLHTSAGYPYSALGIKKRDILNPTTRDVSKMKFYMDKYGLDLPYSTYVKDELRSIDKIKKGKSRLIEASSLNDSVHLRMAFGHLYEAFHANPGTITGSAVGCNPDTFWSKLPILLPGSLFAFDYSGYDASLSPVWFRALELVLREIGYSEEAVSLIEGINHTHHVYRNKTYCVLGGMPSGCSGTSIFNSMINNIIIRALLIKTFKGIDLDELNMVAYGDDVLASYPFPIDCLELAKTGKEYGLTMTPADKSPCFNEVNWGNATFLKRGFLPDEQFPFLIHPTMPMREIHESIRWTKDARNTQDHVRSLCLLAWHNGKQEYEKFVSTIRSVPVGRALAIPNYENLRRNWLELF
Summary of the method: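 Values reported as Ki (µM), each the mean of three independent experiments with SEM (n=3).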

Enterovirus A71 = experiment: Antiviral activity against Enterovirus A71 infected in human RD cells receiving pEV71-Luc subgenomic replicon stocks from HEK-293T cells; format: functional, organism-based; conditions: Enterovirus A
Summary of the method: (§1)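 Values (EC50, CC50) are the average of three independent experiments, with SEM (n = 3).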

[1] = Cytotoxicity in human RD cells assessed as reduction in cell viability incubated for 24 hrs by WST1 assay; format: cell-based; summary of the method: as §1
[2] = Half life in human plasma by HPLC analysis; format: ADME, cell-free
Summary of the method: (§2)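 Compound was incubated in human or mouse plasma and its remaining level followed over time to obtain t1/2. Each point is n = 3 with standard deviation bars.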

[3] = Half life in ICR (CD-1) mouse plasma by HPLC analysis; format: ADME, cell-free; summary of the method: as §2
[4] = Half life in human liver microsomes at 1 mg/ml in presence of NADPH regenerating system by HPLC analysis; format: ADME, microsome
Summary of the method: (§3)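 Human and mouse liver microsomes at 1.0 mg/mL. Compound disappearance was tracked over time to give half-life and intrinsic clearance (Clint, µL/min/mg). Data are the mean of triplicates with SD (n = 3).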

[5] = Half life in mouse liver microsomes at 1 mg/ml in presence of NADPH regenerating system by HPLC analysis; format: ADME, microsome; summary of the method: as §3
[6] = Intrinsic clearance in human liver microsomes at 1 mg/ml in presence of NADPH regenerating system by HPLC analysis; format: ADME, microsome; conditions: read-out: CLH; summary of the method: as §3
[7] = Intrinsic clearance in mouse liver microsomes at 1 mg/ml in presence of NADPH regenerating system by HPLC analysis; format: ADME, microsome; conditions: read-out: CLH; summary of the method: as §3
[8] = molecular target: Genome polyprotein (Enterovirus A71) (UniProt A0A1D8D5K2); experiment: Covalent binding affinity to EV71 3C protease expressed in Escherichia coli BL21(DE3) at 2 mg/ml incubated for 2 to 3 hrs and measured after trypsin digestion by LC-MS/MS analysis
Sequence of Genome polyprotein (Enterovirus A71) (A0A1D8D5K2 as listed by the source): as the sequence (A0A1D8D5K2 whole entry) above

[9] = Drug metabolism in PBS buffer at pH 7.4; format: physicochemical
[10] = Drug metabolism in ICR (CD-1) mouse plasma by UPLC/Q-TOF-MS analysis; format: ADME, cell-free
Summary of the method: (§4)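 Compound was incubated with mouse plasma for 60 min. LC/MS followed loss of the parent peak and appearance of a product peak by retention time, and the product was characterized by tandem MS.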

[11] = Retention time of compound in ICR (CD-1) mouse plasma by UPLC/Q-TOF-MS analysis; format: ADME, cell-free; summary of the method: as §4
Mus musculus [12] = experiment: AUC (0 to t) in ICR (CD-1) mouse at 20 mg/kg, iv administered as single dose by LC-MS analysis; format: ADME, organism-based; conditions: in vivo
Summary of the method: (§5)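 Male mice got a single 20 mg/kg dose, either IV or oral (PO), with separate groups for each route. Plasma concentration–time profiles were followed, and parameters were taken from mean ± SD curves (n = 3).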

Mus musculus [13] = experiment: Cmax in ICR (CD-1) mouse at 20 mg/kg, iv administered as single dose by LC-MS analysis; format: ADME, organism-based; design: dose 20 mg/kg, route intravenous; conditions: in vivo; summary of the method: as §5
[14] = Tmax in ICR (CD-1) mouse at 20 mg/kg, iv administered as single dose by LC-MS analysis; format: ADME, organism-based; conditions: in vivo; summary of the method: as §5
[15] = Half life in ICR (CD-1) mouse at 20 mg/kg, iv administered as single dose by LC-MS analysis; format: ADME, organism-based; conditions: in vivo; summary of the method: as §5
Mus musculus [16] = experiment: AUC (0 to t) in ICR (CD-1) mouse at 20 mg/kg, po administered as single dose by LC-MS analysis; format: ADME, organism-based; conditions: in vivo; summary of the method: as §5
Mus musculus [17] = experiment: Cmax in ICR (CD-1) mouse at 20 mg/kg, po administered as single dose by LC-MS analysis; format: ADME, organism-based; design: dose 20 mg/kg, route oral; conditions: in vivo; summary of the method: as §5
[18] = Tmax in ICR (CD-1) mouse at 20 mg/kg, po administered as single dose by LC-MS analysis; format: ADME, organism-based; conditions: in vivo; summary of the method: as §5
[19] = Half life in ICR (CD-1) mouse at 20 mg/kg, po administered as single dose by LC-MS analysis; format: ADME, organism-based; conditions: in vivo; summary of the method: as §5

| SMILES | Ki (Genome polyprotein) [nM] | EC50 (Enterovirus A71) [nM] | CC50 at 24 h [1] [nM] | other results |
| --- | --- | --- | --- | --- |
| Cc1cc(C(=O)N[C@@H](Cc2ccc(F)cc2)C(=O)N[C@@H](C[C@@H]2CCCNC2=O)[C@H](C#N)OC(=O)NC2CC2)no1 | 1280 | 5110 | > 100000 | – |
| CCCCN1C(=N)[C@@H]([C@H](C[C@@H]2CCCNC2=O)NC(=O)[C@H](Cc2ccc(F)cc2)NC(=O)c2cc(C)on2)OC1=O | 2540 | 12700 | > 100000 | – |
| CCCNC(=O)O[C@H](C#N)[C@H](C[C@@H]1CCCNC1=O)NC(=O)[C@H](Cc1ccc(F)cc1)NC(=O)c1cc(C)on1 | 183 | 2210 | > 100000 | – |
| CCNC(=O)O[C@@H](C#N)[C@H](C[C@@H]1CCCNC1=O)NC(=O)[C@H](Cc1ccc(F)cc1)NC(=O)c1cc(C)on1 | 51 | 750 | > 100000 | – |
| Cc1cc(C(=O)N[C@@H](Cc2ccc(F)cc2)C(=O)N[C@@H](C[C@@H]2CCCNC2=O)[C@@H]2OC(=O)N(C(C)C)C2=N)no1 | 61 | 510 | > 100000 | – |
| CC(=O)O[C@@H](C#N)[C@H](C[C@@H]1CCCNC1=O)NC(=O)[C@H](Cc1ccc(F)cc1)NC(=O)c1cc(C)on1 | 64 | 67 | > 100000 | half-life [2]: 50 min; half-life [3]: 42 min; half-life [4]: 64 min |
| CCCCNC(=O)O[C@H](C#N)[C@H](C[C@@H]1CCCNC1=O)NC(=O)[C@H](Cc1ccc(F)cc1)NC(=O)c1cc(C)on1 | 4780 | 8460 | > 100000 | – |
| Cc1cc(C(=O)N[C@@H](Cc2ccc(F)cc2)C(=O)N[C@@H](C[C@@H]2CCCNC2=O)[C@H]2OC(=O)N(C(C)C)C2=N)no1 | 33 | 100 | > 100000 | half-life [2]: > 120 min; half-life [3]: > 120 min; half-life [4]: 76 min; half-life [5]: 74 min; microsomal CLint [6]: 9 µL/min/mg; microsomal CLint [7]: 9 µL/min/mg |
| Cc1cc(C(=O)N[C@@H](Cc2ccc(F)cc2)C(=O)N[C@@H](C[C@@H]2CCCNC2=O)[C@H](C#N)OC(=O)C2CC2)no1 | 560 | 4930 | > 100000 | – |
| Cc1cc(C(=O)N[C@@H](Cc2ccc(F)cc2)C(=O)N[C@@H](C[C@@H]2CCCNC2=O)[C@@H](C#N)OC(=O)NC(C)C)no1 | 93 | 1730 | > 100000 | – |
| Cc1cc(C(=O)N[C@@H](Cc2ccc(F)cc2)C(=O)N[C@@H](C[C@@H]2CCCNC2=O)[C@@H](O)C#N)no1 | 4 | 88 | > 100000 | half-life [2]: 11 min; half-life [3]: 7 min; half-life [4]: 8 min; half-life [5]: 6 min; microsomal CLint [6]: 87 µL/min/mg; microsomal CLint [7]: 116 µL/min/mg; Activity [8]: inactive |
| Cc1cc(C(=O)N[C@@H](Cc2ccc(F)cc2)C(=O)N[C@@H](C[C@@H]2CCCNC2=O)[C@H](C#N)OC(=O)C(C)C)no1 | 240 | 2610 | > 100000 | – |
| CCCN1C(=N)[C@H]([C@H](C[C@@H]2CCCNC2=O)NC(=O)[C@H](Cc2ccc(F)cc2)NC(=O)c2cc(C)on2)OC1=O | 2600 | 12700 | > 100000 | – |
| Cc1cc(C(=O)N[C@@H](Cc2ccc(F)cc2)C(=O)N[C@@H](C[C@@H]2CCCNC2=O)[C@@H]2OC(=O)N(C)C2=N)no1 | 210 | 1030 | > 100000 | – |
| CCN(C)C(=O)O[C@@H](C#N)[C@H](C[C@@H]1CCCNC1=O)NC(=O)[C@H](Cc1ccc(F)cc1)NC(=O)c1cc(C)on1 | – | > 100000 | > 100000 | half-life [3]: > 120 min; Drug metabolism [9]: Metabolite_Notdetected |
| Cc1cc(C(=O)N[C@@H](Cc2ccc(F)cc2)C(=O)N[C@@H](C[C@@H]2CCCNC2=O)[C@@H](C#N)OC(=O)NC2CC2)no1 | 6210 | 12800 | > 100000 | – |

| SMILES | Ki (Genome polyprotein) [nM] | EC50 (Enterovirus A71) [nM] | CC50 at 24 h [1] [nM] | other results |
| --- | --- | --- | --- | --- |
| Cc1cc(C(=O)N[C@@H](Cc2ccc(F)cc2)C(=O)N[C@@H](C[C@@H]2CCCNC2=O)[C@H](C#N)OC(=O)NC(C)C)no1 | 36 | 650 | > 100000 | half-life [3]: 31 min; Drug metabolism [9]: Metabolite_Detected; Drug metabolism [10]: Metabolite_Detected; Retention_time [11]: 6.41 min |
| CCN1C(=N)[C@@H]([C@H](C[C@@H]2CCCNC2=O)NC(=O)[C@H](Cc2ccc(F)cc2)NC(=O)c2cc(C)on2)OC1=O | 220 | 4370 | > 100000 | – |
| CCN1C(=N)[C@H]([C@H](C[C@@H]2CCCNC2=O)NC(=O)[C@H](Cc2ccc(F)cc2)NC(=O)c2cc(C)on2)OC1=O | 3530 | 17200 | > 100000 | – |
| CCCN1C(=N)[C@@H]([C@H](C[C@@H]2CCCNC2=O)NC(=O)[C@H](Cc2ccc(F)cc2)NC(=O)c2cc(C)on2)OC1=O | 83 | 210 | > 100000 | half-life [2]: > 120 min; half-life [3]: > 120 min; half-life [4]: 40 min; half-life [5]: 35 min; microsomal CLint [6]: 17 µL/min/mg; microsomal CLint [7]: 20 µL/min/mg; AUCt (Mus musculus [12]): 2340 ng·h/mL; Cmax (Mus musculus [13]): 8200 ng/mL; Tmax [14]: 5 min; half-life [15]: 51 min; AUCt (Mus musculus [16]): 7.9 mg·min/mL; Cmax (Mus musculus [17]): 150 ng/mL; Tmax [18]: 15 min; half-life [19]: 60 min; Activity [8]: inactive |
| Cc1cc(C(=O)N[C@@H](Cc2ccc(F)cc2)C(=O)N[C@@H](C[C@@H]2CCCNC2=O)[C@H]2OC(=O)N(C3CC3)C2=N)no1 | 1710 | 8810 | > 100000 | – |
| CCCCNC(=O)O[C@@H](C#N)[C@H](C[C@@H]1CCCNC1=O)NC(=O)[C@H](Cc1ccc(F)cc1)NC(=O)c1cc(C)on1 | 450 | 690 | > 100000 | – |
| Cc1cc(C(=O)N[C@@H](Cc2ccc(F)cc2)C(=O)N[C@@H](C[C@@H]2CCCNC2=O)[C@H](C#N)OC(=O)N(C)C)no1 | – | 70400 | > 100000 | – |
| Cc1cc(C(=O)N[C@@H](Cc2ccc(F)cc2)C(=O)N[C@@H](C[C@@H]2CCCNC2=O)[C@H]2OC(=O)N(C)C2=N)no1 | 280 | 3970 | > 100000 | – |
| CCCNC(=O)O[C@@H](C#N)[C@H](C[C@@H]1CCCNC1=O)NC(=O)[C@H](Cc1ccc(F)cc1)NC(=O)c1cc(C)on1 | 85 | 160 | > 100000 | half-life [3]: 12 min; Drug metabolism [9]: Metabolite_Detected; Drug metabolism [10]: Metabolite_Detected |
| Cc1cc(C(=O)N[C@@H](Cc2ccc(F)cc2)C(=O)N[C@@H](C[C@@H]2CCCNC2=O)[C@H](C#N)OC(=O)Nc2ccccc2)no1 | – | 13200 | > 100000 | – |
| Cc1cc(C(=O)N[C@@H](Cc2ccc(F)cc2)C(=O)N[C@@H](C[C@@H]2CCCNC2=O)[C@H](C#N)OC(=O)N2CCOCC2)no1 | – | > 100000 | > 100000 | half-life [3]: > 120 min; Drug metabolism [9]: Metabolite_Notdetected |
| CNC(=O)O[C@@H](C#N)[C@H](C[C@@H]1CCCNC1=O)NC(=O)[C@H](Cc1ccc(F)cc1)NC(=O)c1cc(C)on1 | 71 | 620 | > 100000 | – |
| CNC(=O)O[C@H](C#N)[C@H](C[C@@H]1CCCNC1=O)NC(=O)[C@H](Cc1ccc(F)cc1)NC(=O)c1cc(C)on1 | 46 | 1000 | > 100000 | – |
| CCOC(=O)/C=C/[C@H](C[C@@H]1CCNC1=O)NC(=O)[C@@H](CC(=O)[C@@H](NC(=O)c1cc(C)on1)C(C)C)Cc1ccc(F)cc1 | – | – | – | Activity [8]: Active |
| CCNC(=O)O[C@H](C#N)[C@H](C[C@@H]1CCCNC1=O)NC(=O)[C@H](Cc1ccc(F)cc1)NC(=O)c1cc(C)on1 | 190 | 3580 | > 100000 | – |
